Source: ChEMBL document CHEMBL1152442, “Discovery of a new template for anticancer agents: 2'-deoxy-2'-fluoro-4'-selenoarabinofuranosyl-cytosine (2'-F-4'-seleno-ara-C)” (J Med Chem, 2009)

What was measured:
Assay type in all cases: functional, cell-based
HCT-116 = assay: Cytotoxicity against human HCT116 cells by sulforhodamine B method
Method in brief: (§1)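 Human tumour lines tested: colon HCT116, lung A549, stomach SNU638, breast T47D, prostate PC-3 and leukaemia K562. Growth was read out by sulforhodamine B protein staining.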

A549 = assay: Cytotoxicity against human A549 cells by sulforhodamine B method; method in brief: as §1
SNU-638 = assay: Cytotoxicity against human SNU638 cells by sulforhodamine B method; method in brief: as §1
T47D = assay: Cytotoxicity against human T47D cells by sulforhodamine B method; method in brief: as §1
PC-3 = assay: Cytotoxicity against human PC3 cells by sulforhodamine B method; method in brief: as §1
K562 = assay: Cytotoxicity against human K562 cells by sulforhodamine B method; method in brief: as §1

| SMILES | IC50 (HCT-116) | IC50 (A549) | IC50 (SNU-638) | IC50 (T47D) | IC50 (PC-3) | IC50 (K562) |
| --- | --- | --- | --- | --- | --- | --- |
| Nc1ccn([C@@H]2O[C@H](CO)[C@@H](O)[C@@H]2O)c(=O)n1 [CYTARABINE] | 5300 nM | 1900 nM | 150 nM | 2700 nM | 55900 nM | 50 nM |
| O=c1ccn([C@@H]2[Se][C@H](CO)[C@@H](O)[C@@H]2O)c(=O)[nH]1 | > 100000 nM | > 100000 nM | > 100000 nM | > 100000 nM | > 100000 nM | > 100000 nM |
| Nc1ccn([C@@H]2O[C@H](CO)[C@@H](O)C2(F)F)c(=O)n1 [GEMCITABINE] | 5 nM | 90 nM | – | – | 40 nM | – |
| Nc1ccn([C@@H]2[Se][C@H](CO)[C@@H](O)[C@@H]2F)c(=O)n1 | 1100 nM | 470 nM | 140 nM | 790 nM | 580 nM | 630 nM |
| O=c1ccn([C@@H]2[Se][C@H](CO)[C@@H](O)[C@@H]2F)c(=O)[nH]1 | > 100000 nM | > 100000 nM | > 100000 nM | > 100000 nM | > 100000 nM | > 100000 nM |
| Nc1ccn([C@@H]2[Se][C@H](CO)[C@@H](O)[C@@H]2O)c(=O)n1 | 7130 nM | 8830 nM | 4720 nM | – | – | 86600 nM |
